Calls of active or inactive are those of the source. The calls are words filed in the database; no cut-off is given here.
What was measured:
Mus musculus [1] = test: Antitumor activity against mouse advanced Lewis lung carcinoma allografted in BDF1 mouse assessed as disease cure at 93 mg/kg, ip administered as single dose on 7th day post-tumor implantation measured for 80 days post-drug treatment; format: functional, organism-based; parameters: dose 93 mg/kg
How it was run: (§1)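 BDF1 mice (C57Blk/6 × DBA/2) implanted sc by trocar with about 40 mg Lewis lung tumor fragments from bacteriologically sterile donors. Advanced-disease groups held tumors of about 400 mg by day 6-7, sized by caliper (w = ab²/2). Single ip injection on day 7, in water or saline vehicle, at or below the LD10 in normal mice. Tumors measured at least twice weekly.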

Mus musculus [2] = test: Antitumor activity against mouse advanced Lewis lung carcinoma allografted in BDF1 mouse assessed as disease cure at 62 mg/kg, ip administered as single dose on 7th day post-tumor implantation measured for 80 days post-drug treatment; format: functional, organism-based; parameters: dose 62 mg/kg; how it was run: as §1
[3] = Antitumor activity against mouse advanced Lewis lung carcinoma allografted in BDF1 mouse assessed as increase in host life span at 93 mg/kg, ip administered as single dose on 7th day post-tumor implantation; format: functional; details: route intraperitoneal; how it was run: as §1
[4] = Antitumor activity against mouse advanced Lewis lung carcinoma allografted in BDF1 mouse assessed as increase in host life span at 62 mg/kg, ip administered as single dose on 7th day post-tumor implantation; format: functional; details: route intraperitoneal; how it was run: as §1
Mus musculus [5] = test: Antitumor activity against mouse advanced Lewis lung carcinoma allografted in BDF1 mouse assessed as complete regression of established tumor at 93 mg/kg, ip administered as single dose on 7th day post-tumor implantation; format: functional, organism-based; parameters: dose 93 mg/kg; how it was run: as §1
Mus musculus [6] = test: Antitumor activity against mouse advanced Lewis lung carcinoma allografted in BDF1 mouse assessed as complete regression of established tumor at 62 mg/kg, ip administered as single dose on 7th day post-tumor implantation; format: functional, organism-based; parameters: dose 62 mg/kg; how it was run: as §1
Mus musculus [7] = test: Antitumor activity against mouse advanced Lewis lung carcinoma allografted in ip dosed BDF1 mouse assessed as complete regression of established tumor administered as single dose on day 6 or 7 post-tumor implantation; format: functional, organism-based
How it was run: (§2)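 BDF1 mice (C57Blk/6 × DBA/2) implanted sc by trocar with Lewis lung tumor fragments of about 40 mg, taken only from bacteriologically sterile donor tumors. Mice bearing tumors of about 400 mg (day 6-7) were selected. Each received a single ip dose on day 7, at or below the LD10 in normal mice. Groups were of 10 mice. Tumor weight was taken from calipers as w = ab²/2, measured at least twice weekly. Matched non-tumor mice served as toxicity controls.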

Mus musculus [8] = test: Antitumor activity against mouse advanced Lewis lung carcinoma allografted in ip dosed BDF1 mouse assessed as disease cure administered as single dose on day 6 or 7 post-tumor implantation; format: functional, organism-based; how it was run: as §2
[9] = Antitumor activity against mouse advanced Lewis lung carcinoma allografted in ip dosed BDF1 mouse assessed as increase in host lifespan administered as single dose on day 6 or 7 post-tumor implantation; format: functional
How it was run: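 Advanced Lewis lung model: about 40 mg fragments implanted sc by trocar into BDF1 mice, and mice with tumors of about 400 mg (day 6-7) selected. Tumor weight from calipers, w = ab²/2. Agent given as one ip dose in distilled water or physiological saline. Nontumor-bearing mice received matching doses as toxicity controls.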

[10] = Antitumor activity against mouse advanced Lewis lung carcinoma allografted in BDF1 mouse assessed as increase in host life span at 30 mg/kg, ip administered as single dose on 7th day post-tumor implantation; format: functional; details: route intraperitoneal; how it was run: as §1
[11] = Antitumor activity against mouse advanced Lewis lung carcinoma allografted in BDF1 mouse assessed as increase in host life span at 29 mg/kg, ip administered as single dose on 7th day post-tumor implantation; format: functional; details: route intraperitoneal; how it was run: as §1
Mus musculus [12] = test: Antitumor activity against mouse advanced Lewis lung carcinoma allografted in BDF1 mouse assessed as disease cure at 45 mg/kg, ip administered as single dose on 7th day post-tumor implantation measured for 80 days post-drug treatment; format: functional, organism-based; parameters: dose 45 mg/kg; how it was run: as §2
Mus musculus [13] = test: Antitumor activity against mouse advanced Lewis lung carcinoma allografted in BDF1 mouse assessed as disease cure at 30 mg/kg, ip administered as single dose on 7th day post-tumor implantation measured for 80 days post-drug treatment; format: functional, organism-based; parameters: dose 30 mg/kg; how it was run: as §2
[14] = Antitumor activity against mouse advanced Lewis lung carcinoma allografted in BDF1 mouse assessed as increase in host life span at 45 mg/kg, ip administered as single dose on 7th day post-tumor implantation; format: functional; details: route intraperitoneal; how it was run: as §1
Mus musculus [15] = test: Antitumor activity against mouse advanced Lewis lung carcinoma allografted in BDF1 mouse assessed as complete regression of established tumor at 30 mg/kg, ip administered as single dose on 7th day post-tumor implantation; format: functional, organism-based; parameters: dose 30 mg/kg; how it was run: as §2
Mus musculus [16] = test: Antitumor activity against mouse advanced Lewis lung carcinoma allografted in BDF1 mouse assessed as disease cure at 36 mg/kg, ip administered as single dose on 7th day post-tumor implantation measured for 80 days post-drug treatment; format: functional, organism-based; parameters: dose 36 mg/kg; how it was run: as §2
[17] = Antitumor activity against mouse advanced Lewis lung carcinoma allografted in BDF1 mouse assessed as increase in host life span at 36 mg/kg, ip administered as single dose on 7th day post-tumor implantation; format: functional; details: route intraperitoneal; how it was run: as §1
Mus musculus [18] = test: Antitumor activity against mouse advanced Lewis lung carcinoma allografted in BDF1 mouse assessed as complete regression of established tumor at 36 mg/kg, ip administered as single dose on 7th day post-tumor implantation; format: functional, organism-based; parameters: dose 36 mg/kg; how it was run: as §2
[19] = Antitumor activity against mouse early Lewis lung carcinoma allografted in BDF1 mouse assessed as increase in host life span at 38 mg/kg, ip administered as single dose on 1 or 2 days post-tumor implantation; format: functional; details: route intraperitoneal
How it was run: (§3)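 BDF1 mice (C57Blk/6 × DBA/2) implanted sc by trocar with ~40 mg Lewis lung tumor fragments from bacteriologically sterile donor tumors. Single ip dose on day 1 or 2, as a solution or suspension in water (CMC or gum acacia) or saline (HPC or Tween 80). Read-out is […]. Same-dose toxicity controls were run in nontumor-bearing mice.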

[20] = Antitumor activity against mouse early Lewis lung carcinoma allografted in BDF1 mouse assessed as increase in host life span at 26 mg/kg, ip administered as single dose on 1 or 2 days post-tumor implantation; format: functional; details: route intraperitoneal; how it was run: as §3
[21] = Antitumor activity against mouse early Lewis lung carcinoma allografted in BDF1 mouse assessed as time delay in tumor growth at 38 mg/kg, ip administered as single dose on 1 or 2 days post-tumor implantation; format: functional; details: route intraperitoneal
How it was run: (§4)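 BDF1 mice (C57Blk/6 × DBA/2) implanted sc by trocar with ~40 mg Lewis lung tumor fragments from bacteriologically sterile donors. A single ip dose was given on day 1 or 2, as a solution or suspension in water or saline with suspending agent, at ≤0.5 ml. Tumors were measured by caliper at least twice weekly, with weight = ab²/2. Delay was taken as the days for the tumor to reach 1 g.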

[22] = Antitumor activity against mouse early Lewis lung carcinoma allografted in BDF1 mouse assessed as time delay in tumor growth at 26 mg/kg, ip administered as single dose on 1 or 2 days post-tumor implantation; format: functional; details: route intraperitoneal; how it was run: as §4
[23] = Antitumor activity against mouse early Lewis lung carcinoma allografted in ip dosed BDF1 mouse assessed as disease cure administered as single dose on 1 or 2 days post-tumor implantation measured for 80 days post-drug treatment; format: functional
How it was run: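 BDF1 mice implanted sc by trocar with ~40 mg Lewis lung fragments from sterile donor tumors. A single ip dose was given on day 1 or 2 after implant, in water or saline vehicle. Cures were scored in animals observed for at least 80 days after treatment. Drug-toxicity controls were matched non-tumor-bearing mice monitored for body weight and deaths.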

[24] = Ratio of ED50 for antitumor activity against mouse L1210 cells allografted in ip dosed mouse to LD10 for mouse
Mus musculus [25] = test: Antitumor activity against mouse advanced Lewis lung carcinoma allografted in BDF1 mouse assessed as disease cure at 11 mg/kg, ip administered as single dose on 7th day post-tumor implantation measured for 80 days post-drug treatment; format: functional, organism-based; parameters: dose 11 mg/kg; how it was run: as §2
[26] = Antitumor activity against mouse advanced Lewis lung carcinoma allografted in BDF1 mouse assessed as increase in host life span at 11 mg/kg, ip administered as single dose on 7th day post-tumor implantation; format: functional; details: route intraperitoneal; how it was run: as §1

Structure (SMILES): Cc1ccc(S(=O)(=O)NC(=O)N(CCCl)N=O)cc1
- Activity (Mus musculus [1]): inactive
- Activity (Mus musculus [2]): inactive
- ILS at 93 mg/kg [3]: 28%
- ILS at 62 mg/kg [4]: 28%
- inhibition (Mus musculus [5]): inactive
- inhibition (Mus musculus [6]): inactive
- inhibition (Mus musculus [7]): inactive
- Activity (Mus musculus [8]): inactive
- ILS [9]: >25%

Structure (SMILES): CCOC(=O)[C@H]1CC[C@H](NC(=O)N(CCCl)N=O)CC1
- ILS at 30 mg/kg [10]: 68%
- ILS at 29 mg/kg [11]: 75%
- Activity (Mus musculus [8]): Active

Structure (SMILES): CCOC(=O)[C@H]1CCC[C@@H](NC(=O)N(CCCl)N=O)C1 (relative stereo)
- Activity (Mus musculus [12]): inactive
- Activity (Mus musculus [13]): inactive
- ILS at 45 mg/kg [14]: 0%
- ILS at 30 mg/kg [10]: 62%
- inhibition (Mus musculus [15]): inactive
- inhibition (Mus musculus [7]): Active
- Activity (Mus musculus [8]): inactive

Structure (SMILES): CC(=O)O[C@H]1CC[C@H](NC(=O)N(CCCl)N=O)CC1
- Activity (Mus musculus [16]): inactive
- ILS at 36 mg/kg [17]: 34%
- inhibition (Mus musculus [18]): inactive
- inhibition (Mus musculus [7]): inactive
- Activity (Mus musculus [8]): inactive
- ILS [9]: >25%

Structure (SMILES): O=NN(CCCl)C(=O)N[C@H]1CC[C@H](O)CC1
- ILS at 38 mg/kg [19]: 146%
- ILS at 26 mg/kg [20]: 84%
- Time [21]: 10.2 days
- Time [22]: 3.3 days
- Activity [23]: 10%
- Ratio [24]: 0.4
- inhibition (Mus musculus [7]): inactive
- ILS [9]: <25%

Structure (SMILES): O=NN(CCCl)C(=O)NC1CCS(=O)(=O)CC1
- Activity (Mus musculus [25]): inactive
- ILS at 11 mg/kg [26]: 27%
- inhibition (Mus musculus [7]): inactive
- Activity (Mus musculus [8]): inactive
- ILS [9]: >25%
